Bioassay records from PubChem.
HEK293 NFkB inh: lowers PMA/ionomycin-induced NF-kB signal in HEK293 cells. hit rate 0.21% among 62,000. inhibition, % at 3 µM. HEK-293 NF-kB luciferase reporter, luminescence. AID 465;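 active means inhibition above the mean of all tested compounds plus 3 SD, cut at about 40% in these data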;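 further: 0% = stimulated DMSO wells and 100% = 10 µM reference inhibitor 5653914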
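Material: HEK-293 cells with stable firefly luciferase reporter driven by four HIV NF-kB elements / Also added: PMA plus ionomycin mix as NF-kB-activating stimulus / Compound dosing: 3 µM once, 0.30% DMSO / Times: 1 h pretreatment, 16 h stimulation, 37 °C / Signal: luminescence / Evaluation: per-plate % inhibition versus controls / Benchmarks: DMSO and 10 µM reference inhibitor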
5HT1E ag: activates the human 5-HT1E serotonin receptor. activation, % at 6 µM. P28566. hit rate 0.69% among 65,000. CHO 5-HT1E Ga15 NFAT-bla reporter, FRET; 0% DMSO wells, 100% control agonist wells;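 active means activation above a set limit, the screen-wide mean activation plus 3 SD, cut at about 8.5% in these data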;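 further: 100% = positive control agonist at 1 µM giving full maximal response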
HTR1A agonist: 5-HT1a (human) receptor agonism; P08908; CHO 5-HT1a Ga15 NFAT-bla reporter, FRET ratio; 0% basal, 100% maximal reference agonist; activation, % at 10 µM; hit rate 0.56% among 65,000; AID 567;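 active means activation above the screen-wide mean activation plus 3 SD, cut at about 19% in these data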;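 further: 0% = DMSO wells and 100% = 5-CT at EC100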
Target sequence (P08908 whole entry, looked up): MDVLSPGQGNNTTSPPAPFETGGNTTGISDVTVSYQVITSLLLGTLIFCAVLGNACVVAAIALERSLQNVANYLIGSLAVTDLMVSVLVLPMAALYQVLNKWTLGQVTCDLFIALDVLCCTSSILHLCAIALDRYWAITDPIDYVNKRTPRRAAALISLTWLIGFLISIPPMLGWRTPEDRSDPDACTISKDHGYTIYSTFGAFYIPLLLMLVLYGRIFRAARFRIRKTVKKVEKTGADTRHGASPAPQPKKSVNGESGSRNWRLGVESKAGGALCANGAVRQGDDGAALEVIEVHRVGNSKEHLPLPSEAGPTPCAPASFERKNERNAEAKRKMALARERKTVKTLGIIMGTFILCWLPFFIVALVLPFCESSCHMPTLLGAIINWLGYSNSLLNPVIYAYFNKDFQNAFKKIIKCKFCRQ
SKBR3 24h inh: SK-BR-3 proliferation inhibitors. hit rate 0.47% among 41,000. viability, % at 10 µM. SK-BR-3 viability, CellTiter-Glo ATP luminescence, 24 h; active compounds read low;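 active means viability at or below the median of all test compounds minus 3 SD, in both replicates if run twice, cut at about 45% in these data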;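 further: 100% = median untreated cell wells and 0% = median positive control drug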
HTR1E antagonist: blocks the human 5-HT1E serotonin receptor | CHO 5-HT1E Ga15 NFAT-bla reporter, FRET, antagonist | P28566 | hit rate 0.99% among 65,000 | inhibition, % at 6 µM;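 active means inhibition above a set limit, the mean inhibition across every tested compound plus 3 SD, cut at about 29% in these data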;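 further: signal is the 460 over 535 nm emission ratio of beta-lactamase substrate; 0% = agonist plus DMSO wells and 100% = wells without agonist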
5-HT1A blocker: blocks the human serotonin 5-HT1a receptor | P08908 | CHO 5-HT1a Ga15 NFAT-bla reporter, antagonist mode | inhibition, % at 10 µM | hit rate 0.68% among 62,000 | AID 612;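 active means inhibition above the mean of all tested compounds plus 3 SD, cut at about 43% in these data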;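 further: receptor stimulated by 5-CT agonist at 100 nM near EC80; beta-lactamase reporter measured by ratiometric fluorescence of a cleavable substrate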
* = called active by the depositor; . = not tested or not shown. Compounds with a hit are over-represented: about 2.9% of the library has one in this group of screens.

SMILES	HEK293 NFkB inh	5HT1E ag	HTR1A agonist	SKBR3 24h inh	HTR1E antagonist	5-HT1A blocker
CC(C)CCN1C(=O)c2ccc(C(=O)OCn3nnc4ccccc4c3=O)cc2C1=O	5.2	-0.2	0.9	.	-3.7	-2.5
CC(=O)CC1(O)C(=O)N(CN2CCN(c3ccccc3)CC2)c2ccccc21 (stereo not drawn)	6.3	15.1*	-0.3	.	19.0	11.9
Cc1c(C(=O)OCC2CCCO2)[nH]c2c1C(=O)CC(c1ccco1)C2 (stereo not drawn)	23.1	-0.6	-5.2	74.2	8.7	15.3
C[N+]1=C2CCCCCN2C(O)(c2ccccc2)C1 (stereo not drawn)	13.2	51.0*	20.0*	.	-3.2	-2.5
CCCOC(=O)C1=C(C)NC2=C(C(=O)CCC2)C1c1cccc(OC)c1OC (stereo not drawn)	13.6	1.0	-2.8	.	-17.8	5.3
O=C(NCCCn1ccnc1)c1ccco1	0.7	-0.2	20.1*	104.3	-5.1	-10.0
O=C(CSc1n[nH]c(-c2ccco2)n1)N1c2ccccc2Sc2ccccc21	1.8	-1.4	-1.1	84.1	37.4*	30.1
OCCCc1nc2n(n1)C(c1ccccc1)C=C(c1ccccc1)N2 (stereo not drawn)	2.2	0.0	-2.4	.	29.6*	0.4
Cc1ccc(-c2nc(NC(=O)CSc3nnc4scc(-c5ccccc5)n34)ns2)cc1	15.5	2.0	5.5	.	9.0	-1.3
C=CCOC(=O)c1[nH]c2c(c1C)C(=O)CC(c1ccco1)C2 (stereo not drawn)	31.7	0.4	-3.1	.	76.1*	51.2*
CCOC(=O)c1[nH]c(C)c(C(=O)OCCN2C(=O)c3ccccc3C2=O)c1C	3.3	-1.7	1.7	.	37.4*	9.7
CC1CC(C)CN(S(=O)(=O)c2ccc(C(=O)NCCCn3ccnc3)cc2)C1 (stereo not drawn)	-30.2	-1.0	-2.8	.	1.8	-3.2
O=C(NCCOc1nc(N2CCCCC2)nc(N2CCOCC2)n1)Nc1ccccc1	19.6	1.7	1.4	112.2	1.5	1.0
O=C(Nc1ccc(N2CCOCC2)cc1)c1cnsn1	41.8*	-1.0	-2.1	89.0	1.4	-14.0
Cc1ccc2[nH]c3c(N4CCN(Cc5ccccc5)CC4)ncnc3c2c1	.	-0.4	2.0	62.5	21.3	.
CCCC1(CCC)NC(=O)N(CC(=O)Nc2cccc(OC)c2)C1=O	15.3	-0.6	-1.9	.	4.8	3.9
OCCN1CCN(CCCN2c3ccccc3Sc3ccc(Cl)cc32)CC1	.	-0.3	-4.4	101.3	-0.1	.
CCC(Oc1ccccc1)C(=O)N1CCC(C(N)=O)CC1 (stereo not drawn)	1.7	0.2	20.1*	98.2	-10.8	7.2
CN=c1oc2ccc(Cl)cc2cc1C(N)=O	7.9	9.8*	-2.0	94.5	-1.0	15.1
N#Cc1nc(COc2ccccc2)oc1N1CCN(Cc2ccccc2)CC1	17.5	-2.4	-4.8	92.8	5.2	45.7*
CCc1nc(Nc2ccc(N3CCN(C(C)=O)CC3)cc2)c2oc3ccccc3c2n1	12.8	-0.1	4.1	79.0	33.8*	1.2
N#Cc1c(N)n(CCOC(=O)c2cccc(Br)c2)c2nc3ccccc3nc12	.	5.1	30.6*	72.4	6.3	.
CCOc1ccccc1N(C(=O)CNC(=O)c1ccco1)C(C(=O)NC(C)(C)C)c1ccncc1 (stereo not drawn)	9.4	0.6	-2.5	91.5	-4.5	-4.6
CN(C)CCCN1c2ccccc2Sc2ccc(Cl)cc21	.	8.7*	0.9	76.8	-7.5	.
Cc1ccc(S(=O)(=O)NCCSc2nnnn2-c2cc(C)ccc2C)cc1	16.2	0.2	-0.4	96.1	-10.7	1.4
CS(=O)(=O)N1CCC(C(=O)c2cccc(Cl)c2)CC1	-7.6	-0.3	-2.0	102.0	-4.7	-4.5
CSc1nc2ccccc2n1CC(=O)Nc1ccc(C)c(C)c1	19.7	15.1*	-0.9	.	0.8	10.7
CCCc1nn(C)c2c1C(c1cccnc1)C(C#N)=C(N)O2 (stereo not drawn)	.	0.3	0.5	86.5	-7.3	.
